# KCNQ1 inh: inhibitors of human KCNQ1 potassium channel; AID 2642; hit rate 1.3% among 310,000; B-score at 10 µM; CHO-K1 KCNQ1, FluxOR thallium flux fluorescence; active compounds read high;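 active = compounds whose thallium flux B-score, printed positive for inhibition, exceeds three library SD while starting fluorescence stays within three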;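 also: channel opened by potassium depolarization with thallium stimulus after 20 min compound exposure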
# KCNK9 block: human KCNK9 channel inhibition; HEK293 KCNK9, FluxOR thallium flux fluorescence; active compounds read low; hit rate 1.2% among 310,000; B-score at 10 µM;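 active = ratio B-score over 3 SD below the library mean, with starting fluorescence within 5 SD of its mean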;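 also: negative B-score means less thallium flux so channel inhibition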
# Kir21 inh: inhibitors of mouse Kir2.1 inward-rectifier potassium channel; P35561; HEK293-Kir2.1, FluxOR thallium flux fluorescence; active compounds read low; B-score at 10 µM; hit rate 0.85% among 310,000; AID 1672;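 active = fluorescence ratio B-score at or below minus 3 SD of library scores, with starting-brightness B-score within 2 SD, cut at about -4.2 in these data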;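 also: channel flux triggered by added potassium and thallium sulfate stimulus; B-score of peak minus minimum fluorescence over baseline after thallium stimulus; more negative B-score means stronger Kir2.1 block with less thallium influx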
# KCNQ1 act: potentiators or activators of human KCNQ1 potassium channel; hit rate 0.35% among 310,000; CHO-K1 KCNQ1, thallium flux FluxOR fluorescence; active compounds read high; B-score at 10 µM;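 active = fluorescence ratio B-score, a plate-corrected score, at least three library SD, with initial intensity B-score within 5 SD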
#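 Assay system: CHO-K1 cells stably expressing KCNQ1; Medium: assay buffer with matched DMSO; Also added: K+/Tl+ depolarizing stimulus; Dosing: single dose; Timing: dye 90 min, compound 20 min, room temperature; Measured by: kinetic FluxOR thallium fluorescence, 10-s 1-Hz baseline, 110-s post-stimulus read; Read-out: peak-minus-minimum fluorescence over initial fluorescence, negative-control normalized, B-scored.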
# KCNK3 inh: human KCNK3 channel inhibition, primary screen; B-score at 10 µM; AID 602410; CHO-KCNK3 thallium flux, FluxOR fluorescence; active compounds read low; O14649; hit rate 0.84% among 340,000;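 active = B-score under library mean minus 4 SD, starting fluorescence ratio at most library mean plus 5 SD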;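 also: more negative B-score means stronger inhibition of thallium flux through KCNK3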
# hERG rescue: hERG (human) protection from proarrhythmic block. Q12809. CHO-hERG, FluxOR thallium flux, dofetilide IC70 present. activation (rescue from dofetilide block), less the hit threshold, % at 10 µM. hit rate 0.51% among 310,000;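 active = activation above the mean of controls blocked by dofetilide plus 5 SD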;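 also: thallium influx through hERG after potassium depolarization seen as dye fluorescence rise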
# Target sequence (Q12809 whole entry, looked up): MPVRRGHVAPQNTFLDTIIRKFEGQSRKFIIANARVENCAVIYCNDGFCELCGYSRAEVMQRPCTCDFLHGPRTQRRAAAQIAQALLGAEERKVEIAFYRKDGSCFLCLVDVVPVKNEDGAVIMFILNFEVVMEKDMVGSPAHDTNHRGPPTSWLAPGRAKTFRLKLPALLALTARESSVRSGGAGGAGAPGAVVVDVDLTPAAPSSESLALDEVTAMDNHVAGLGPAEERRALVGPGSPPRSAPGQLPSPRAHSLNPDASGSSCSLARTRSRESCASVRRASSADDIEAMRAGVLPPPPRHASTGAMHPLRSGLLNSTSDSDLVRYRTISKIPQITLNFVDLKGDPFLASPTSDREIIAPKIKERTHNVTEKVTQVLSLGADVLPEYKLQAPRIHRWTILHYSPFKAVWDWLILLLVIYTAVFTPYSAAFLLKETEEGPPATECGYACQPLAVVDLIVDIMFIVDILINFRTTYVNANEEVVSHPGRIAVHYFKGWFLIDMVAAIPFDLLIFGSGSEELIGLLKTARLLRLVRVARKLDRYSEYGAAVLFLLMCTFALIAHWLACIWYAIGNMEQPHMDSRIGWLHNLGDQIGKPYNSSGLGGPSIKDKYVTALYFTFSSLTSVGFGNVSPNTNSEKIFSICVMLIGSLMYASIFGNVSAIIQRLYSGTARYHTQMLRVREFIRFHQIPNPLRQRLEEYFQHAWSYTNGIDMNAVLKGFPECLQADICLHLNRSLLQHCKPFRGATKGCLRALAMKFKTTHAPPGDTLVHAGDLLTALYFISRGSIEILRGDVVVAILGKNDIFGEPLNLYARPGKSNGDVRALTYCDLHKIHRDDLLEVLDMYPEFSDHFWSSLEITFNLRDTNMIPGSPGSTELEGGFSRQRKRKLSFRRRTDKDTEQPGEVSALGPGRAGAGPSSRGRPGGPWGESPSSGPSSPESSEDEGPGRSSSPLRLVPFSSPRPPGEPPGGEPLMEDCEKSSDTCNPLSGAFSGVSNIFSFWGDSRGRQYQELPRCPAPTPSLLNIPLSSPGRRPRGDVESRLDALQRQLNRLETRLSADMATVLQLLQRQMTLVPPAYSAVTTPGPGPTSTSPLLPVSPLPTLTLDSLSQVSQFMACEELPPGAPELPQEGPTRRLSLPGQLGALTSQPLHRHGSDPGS
# An asterisk follows results filed as active; i = inactive; / = no result given. Only some compounds are listed: those with a hit (about 3.8% of all), similar ones and a draw of the others.
SMILES,KCNQ1 inh,KCNK9 block,Kir21 inh,KCNQ1 act,KCNK3 inh,hERG rescue
CCOC(=O)C1=C(c2ccccc2)OC(N)=C(C#N)C1c1ccc(Cl)s1 (centres undefined),i,-6.62*,1.51,i,i,-6.2
COc1ccc(CN2CCN(c3ncnc4scc(-c5ccc(F)cc5)c34)CC2)cc1,i,i,-0.53,i,i,-11.7
CCN(CC)CC(O)COC(c1ccccc1)c1ccccc1 (centres undefined),i,i,0.28,i,i,-4.6
COc1ccc(OC)c(/C=C/C(=O)N2CCN(S(=O)(=O)c3cc(C)ccc3C)CC2)c1,/,/,/,/,i,/
COC(=O)c1c(NC(=O)C(=O)NCCCN2CCOCC2)sc2c1CCCC2,i,i,-4.98*,i,i,-12.4
CC1CCC(NC(=O)c2cc3ccccc3cc2O)CC1 (centres undefined),/,/,/,/,-10.9*,/
C#CCOc1ccccc1CNC1CCN(Cc2ccccc2)CC1,i,i,-4.4*,i,i,-2.1
CCOc1cc(/C=C2\N=C(SC)SC2=O)cc([N+](=O)[O-])c1OC(C)=O,12*,i,-0.5,i,i,-25.2
CC(C)c1cc(NCCN2CCOCC2)n2c(nc3ccccc32)c1C#N,/,/,/,/,-9.22*,/
COc1ccc(C(=O)N=c2sc3c(C)ccc(OC)c3n2C)cc1,i,-7.02*,-0.42,i,i,-10.2
COC(=O)c1cc2c(ccn2-c2ccc(F)cc2)n1Cc1ccc(OC)cc1,i,i,0.03,i,i,-6.0
Cc1cccc(CN2CCCC(C(=O)c3ccc4c5c(cccc35)CC4)C2)n1 (centres undefined),i,i,-4.21*,i,i,-19.3
Cc1ccc(Cn2c(C3CCCN3c3nc(-c4cc(Cl)c(N)c(Cl)c4)cs3)nc3cc(C(=O)NCCCO)ccc32)cc1 (centres undefined),i,i,0.61,i,i,-4.1
CC1(C)CC(=O)C2=C(C1)OC(N)=C(C#N)C2c1cc2c(cc1[N+](=O)[O-])OCO2 (centres undefined),10*,i,-11,i,i,-24.3
COc1ccc(CN(C)CC(O)COc2ccc(C(=O)c3ccccc3)cc2)c(OC)c1OC (centres undefined),i,i,-4.28*,i,i,-9.9
COc1cc2c(cc1OC)C(c1cccc([N+](=O)[O-])c1)N(C(=O)CCC(=O)O)CC2 (centres undefined),i,i,0.06,i,i,-2.7
O=C(Cc1cccc2ccccc12)N/N=C/c1ccc(Sc2cccc3cccnc23)o1,i,-9.79*,0.01,i,/,-8.6
Cc1cc(C)c2c(N)c(C(=O)Nc3ccc(F)cc3)sc2n1,i,i,-0.15,i,i,-5.6
COc1ccc(NC(=O)c2ccsc2NC(C)=O)cc1,i,i,0.45,i,i,-4.3
CC(C)NC(=O)Cn1cc(C(=O)COc2ccccc2)c2ccccc21,i,i,0,i,i,-20.0
CC(C)CN=Cc1c(O)c([N+](=O)[O-])cc2oc3c(c12)CCCC3,i,i,1.19,15*,i,-4.9
Cc1ccccc1CN1C(=O)/C(=C\c2ccc(C(=O)NCCN3CCOCC3)cc2)Sc2ccccc21,i,i,-0.01,i,i,-12.9
COc1cc2ccccc2cc1C(=O)Nc1ccc(C)cn1,i,i,-0.43,i,i,-17.3
Cc1noc(-c2ccccc2)c1NC(=O)Nc1ccccc1,i,i,-0.55,i,i,-6.7
Cc1cc(Br)ccc1NC(=O)CN(C)C(=O)C1CCN(c2ncnc3sc(C)c(C)c23)CC1,/,/,/,/,i,/
COc1ccc(-c2noc(CCC(=O)N3CCN(c4ccccc4F)CC3)n2)cc1,/,/,/,/,i,/
Cc1c([N+](=O)[O-])cnc(Sc2ccccc2)c1[N+](=O)[O-],i,i,-1.22,i,i,-4.3
Cc1ccc(/C=C/C(=O)c2ccccc2O)cc1,i,i,0.02,i,i,-7.4
CCc1nc2c(c(=O)c3ccccc3n2C)c(=O)n1CCc1ccc(OC)cc1,7*,-12.3*,0.48,i,/,-15.4

# Compound activity from PubChem BioAssay.
